pIC50: −log10 of the molar value.

A short description of assay [1]: Antiangiogenic activity in bovine endothelial cells assessed as inhibition of cell proliferation. Type of assay: functional, cell-based. To be noted: Bos taurus.
Assay [2] in a line: Antiangiogenic activity in SV-40T transfected human HMEC1 cells assessed as inhibition of cell proliferation after 72 hrs by crystal violet staining. Type of assay: functional, cell-based. Particulars: HMEC-1, 72 h. An outline of the steps:
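SV-40T-transfected human microvascular endothelial HMEC-1 cells kept at 37 °C, 5% CO2, humidified. Seeded 1.5 × 10^3 cells/well in endothelial growth medium with 10% FCS, allowed 24 h adhesion (crystal-violet baseline plate). Exposed to 0.1−30 or 0.2−60 μM compound (DMSO; 0.1% DMSO control) for 72 h. Crystal violet stain, A540. IC50 ± SD from three independent experiments, hexaplicates.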

The pIC50 is −log10 of the IC50, conventionally taken in molar units. In the case of `CC(C)=CCC[C@]1(C)[C@@H](CC=C(C)C)C[C@]2(CC=C(C)C)C(=O)C(CC=C(C)C)=C(O)[C@@]1(C(=O)C(C)C)C2=O`, the pIC50 in assay [1] is 5.68.

Consider `CCC(C)C(=O)c1c(O)cc2c(c1O)CCC(C)(CCC=C(C)C)O2` (centres undefined), for which the negative logarithm of the IC50 (pIC50) in assay [2] is 4.68. For the compound `CCC(C)C(=O)c1c(O)cc(O)c2c1OC(C)(CCC=C(C)C)CC2` (centres undefined), the negative-log IC50 (pIC50) in assay [2] was 4.88. On the same count and under the same terms, in the case of `CC(C)=CCCC1(C)CCc2c(O)cc(O)c(C(=O)C(C)C)c2O1` (centres undefined) it was 4.78. In the case of `CC(C)=CCCC1(C)CCc2c(cc(O)c(C(=O)C(C)C)c2O)O1` (centres undefined), in assay [2], the pIC50 was 4.53.

As for `CC(C)C(=O)c1c(O)cc(O)c2c1O[C@]1(C)CCCC(C)(C)[C@H]1C2` (relative stereo) [EMPETRIFERDINAN A], the pIC50 in assay [2] was 4.61. For the compound `CCC(C)C(=O)c1c(O)cc(O)c2c1O[C@]1(C)CCCC(C)(C)[C@H]1C2` (relative stereo) [EMPETRIFERDINAN B], the pIC50 in assay [2] was 4.78. `CCC(C)C(=O)c1c(O)cc(O)c2c1O[C@]1(C)CC[C@@H](O)C(C)(C)[C@H]1C2` (relative stereo) [EMPETRIFERDINOL]: in assay [2], the pIC50 is 4.53. With `CC(C)=CCC[C@@]1(C)Oc2c(c(O)cc(O)c2C(=O)C(C)C)C[C@@H]1O` (relative stereo) [EMPETRIKARINOL A], in assay [2], the pIC50 is 4.63. Consider `CCC(C)C(=O)c1c(O)cc(O)c2c1O[C@](C)(CCC=C(C)C)[C@@H](O)C2` (relative stereo) [EMPETRIKARINOL B], for which the pIC50 in assay [2] is 4.74.

As to `CCC(C)C(=O)c1c(O)cc2c3c1OC(C)(C)C1CCC(C)(CC31)O2` (centres undefined) [EMPETRIFRANZINAN C], the pIC50 in assay [2] was 5.04. The same measure, in the same setting: in the case of `CC(C)=CCCC1(C)C=Cc2c(O)cc(O)c(C(=O)C(C)C)c2O1` (centres undefined) [EMPETRIKARINEN A] it was 4.61; in that of `CCC(C)C(=O)c1c(O)cc(O)c2c1OC(C)(CCC=C(C)C)C=C2` (centres undefined) [EMPETRIKARINEN B], 4.82. Regarding `COc1cc(O)c(CC=C(C)C)c(O)c1C(=O)/C=C/c1ccc(O)cc1` [XANTHOHUMOL], the pIC50 in assay [2] is 4.94.

The record behind these values is ChEMBL document CHEMBL2150868, “Bi-, tri-, and polycyclic acylphloroglucinols from Hypericum empetrifolium” (J Nat Prod, 2012).
